Reference: ChEMBL document CHEMBL1122619, “Synthesis and antiarrhythmic and parasympatholytic properties of substituted phenols. 2. Amides” (J Med Chem, 1984)
The source made the active and inactive calls. The rule behind the calls is not given here.

Columns and labels:
Cavia porcellus [1] = organism: Cavia porcellus; experiment: Parasympatholytic activity was assessed from the ability to inhibit electrically stimulated contraction of isolated guinea pig ileum at 4 mg/L of base; type: functional
How it was run: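 Electrically stimulated isolated guinea pig ileum, in which tension arises from stimulated acetylcholine release from postganglionic parasympathetic nerve terminals. After about 60 min equilibration, contractile tension was measured just before and during the steady-state response to test drug at 4 mg/L, calculated as free base.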

Canis familiaris [2] = experiment: Compound was evaluated for ouabain-induced arrhythmia in anesthetized adult male mongrel dogs. Both ouabain and compound are administered intravenously; NA = inactive up to 30 mg/kg; type: functional, organism-based; design: dose 30 mg/kg; details: Canis lupus familiaris
How it was run: (§1)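 Adult male mongrel dogs (10–17 kg) anesthetized with pentobarbital (30 mg/kg iv) and intubated with spontaneous respiration. ECG lead II recorded. Ouabain given iv as boluses: 40 μg/kg, then 20 μg/kg at 30 min, then 10 μg/kg every 15 min until a stable ventricular arrhythmia (>95% ectopic ventricular complexes). Test drug given iv, doses calculated as free base.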

Canis familiaris [3] = experiment: Evaluated for ouabain-induced arrhythmia in anesthetized adult male mongrel dogs. Administered intravenously.; type: functional, Canis lupus familiaris; how it was run: as §1
Cavia porcellus [4] = organism: Cavia porcellus; experiment: Anticholinergic activity is assessed in guinea pig ileum at 30 uM; details: read-out: pA2 (converted)
Cavia porcellus [5] = organism: Cavia porcellus; experiment: Anticholinergic activity is assessed in guinea pig ileum at 50 uM; type: functional; details: read-out: pA2 (converted)
How it was run: (§2)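 Isolated guinea pig ileum contracted with methacholine. Tissue washed between increasing methacholine concentrations. A single antagonist dose was given 15 min before each methacholine concentration. Methacholine EC50 (50% of maximal response) was found per muscle with and without antagonist. pA2 = −log KB, where KB = [antagonist]/((EC50 with/EC50 without) − 1). Doses calculated as free base.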

Canis familiaris [6] = experiment: Compound was evaluated for ouabain-induced arrhythmia in anesthetized adult male mongrel dogs. Both ouabain and compound are administered intravenously; NA means not effective; type: functional, organism-based; details: Canis lupus familiaris; how it was run: as §1
Cavia porcellus [7] = organism: Cavia porcellus; experiment: Anticholinergic activity is assessed in guinea pig ileum at 10 uM; type: functional; details: read-out: pA2 (converted); how it was run: as §2
Cavia porcellus [8] = organism: Cavia porcellus; experiment: Anticholinergic activity is assessed in guinea pig ileum at 30 uM; type: functional, organism-based; details: read-out: pA2 (converted); how it was run: as §2

Structure (SMILES) | Inhibition (Cavia porcellus [1]) | Dose (Canis familiaris [3]) | further results
COc1cc(C(=O)Nc2cc(CN3CCCC3)c(O)c(CN3CCCC3)c2)cc(OC)c1OC.Cl.Cl | 6% | – | DOSE (Canis familiaris [2]): inactive
O=C(Nc1cc(CN2CCCC2)c(O)c(CN2CCCC2)c1)c1ccccc1 | 30% | 3.4 mg/kg | Kb (Cavia porcellus [4]): 10 µM
CC(C)N(CCC(C(N)=O)(c1ccccc1)c1ccccn1)C(C)C (stereo not given) [DISOPYRAMIDE] | 81% | 4.4 mg/kg | Kb (Cavia porcellus [4]): 0.363 µM
Cl.Cl.O=C(Nc1cc(CN2CCCC2)c(O)c(CN2CCCC2)c1)c1ccccc1C(F)(F)F | 0% | 6.5 mg/kg | Kb (Cavia porcellus [5]): 17.4 µM
Oc1c(CN2CCCC2)cc(Nc2ncnc3ccccc23)cc1CN1CCCC1 [CHANGROLIN] | 43% | 5.5 mg/kg | –
Cl.Cl.O=C(Nc1cc(CN2CCCC2)c(O)c(CN2CCCC2)c1)c1ccc(Cl)cc1Cl | 11% | – | DOSE (Canis familiaris [6]): Not effective
Cc1ccsc1C(=O)Nc1cc(CN2CCCC2)c(O)c(CN2CCCC2)c1 | – | 1.6 mg/kg | –
C=C[C@H]1CN2CC[C@H]1C[C@@H]2[C@@H](O)c1ccnc2ccc(OC)cc12 [QUINIDINE] | 62% | 10.5 mg/kg | Kb (Cavia porcellus [7]): 1 µM
Cl.Cl.O=C(NCc1cc(CN2CCCC2)c(O)c(CN2CCCC2)c1)c1ccc(Cl)cc1 | 56% | 3.7 mg/kg | –
Cl.Cl.O=C(NCc1cc(CN2CCCC2)c(O)c(CN2CCCC2)c1)c1cccc(Cl)c1 | 78% | 9 mg/kg | –
O=C(Nc1cc(CN2CCCC2)c(O)c(CN2CCCC2)c1)c1ccccc1Cl | 0% | 5 mg/kg | Kb (Cavia porcellus [5]): 7.59 µM
O=C(Nc1cc(CN2CCCC2)c(O)c(CN2CCCC2)c1)c1ccc(Cl)cc1 | 49% | 1.5 mg/kg | –
Cc1cccc(C(=O)Nc2cc(CN3CCCC3)c(O)c(CN3CCCC3)c2)c1.Cl.Cl | 32% | 5.2 mg/kg | –
Cl.Cl.O=C(NCc1cc(CN2CCCC2)c(O)c(CN2CCCC2)c1)c1ccccc1Cl | 19% | 2.5 mg/kg | Kb (Cavia porcellus [5]): 12 µM
O=C(Nc1cc(CN2CCCC2)c(O)c(CN2CCCC2)c1)c1cccs1 | 44% | 2 mg/kg | Kb (Cavia porcellus [8]): 15.8 µM
Nc1ccc(C(=O)Nc2cc(CN3CCCC3)c(O)c(CN3CCCC3)c2)cc1 | 0% | 4.5 mg/kg | –
Cl.Cl.O=C(NCc1cc(CN2CCCC2)c(O)c(CN2CCCC2)c1)c1ccccc1C(F)(F)F | 8% | 1.9 mg/kg | –

Structure (SMILES) | Inhibition (Cavia porcellus [1]) | Dose (Canis familiaris [3]) | further results
Cl.Cl.O=C(Nc1cc(CN2CCCC2)c(O)c(CN2CCCC2)c1)c1cccc(Cl)c1 | 37% | 3.8 mg/kg | –
COc1ccccc1C(=O)Nc1cc(CN2CCCC2)c(O)c(CN2CCCC2)c1.Cl.Cl | 31% | 3 mg/kg | –
CCN(CC)CCNC(=O)c1ccc(N)cc1 [PROCAINAMIDE] | 0% | 29 mg/kg | –
Cl.Cl.O=C(NCc1cc(CN2CCCC2)c(O)c(CN2CCCC2)c1)c1ccc(C(F)(F)F)cc1 | 50% | 4.5 mg/kg | –
O=C(Nc1cc(CN2CCCC2)c(O)c(CN2CCCC2)c1)c1ccc(C(F)(F)F)cc1 | 42% | 5.3 mg/kg | –
Cl.Cl.O=C(Nc1cc(CN2CCCC2)c(O)c(CN2CCCC2)c1)c1c(Cl)cccc1Cl | 14% | 4.6 mg/kg | Kb (Cavia porcellus [5]): 4.68 µM
Cl.Cl.O=C(NCc1cc(CN2CCCC2)c(O)c(CN2CCCC2)c1)c1cccc(C(F)(F)F)c1 | 72% | 5.5 mg/kg | –
Cc1ccccc1C(=O)Nc1cc(CN2CCCC2)c(O)c(CN2CCCC2)c1.Cl.Cl | 9% | 2.7 mg/kg | Kb (Cavia porcellus [8]): 19.5 µM
O=C(Cc1cccs1)Nc1cc(CN2CCCC2)c(O)c(CN2CCCC2)c1 | 13% | – | DOSE (Canis familiaris [6]): Not effective
O=C(Nc1cc(CN2CCCC2)c(O)c(CN2CCCC2)c1)c1ccc([N+](=O)[O-])cc1 | 24% | 11 mg/kg | –
O=C(NCc1cc(CN2CCCC2)c(O)c(CN2CCCC2)c1)c1ccccc1 | 34% | 3 mg/kg | –
Cc1cccc(C)c1C(=O)Nc1cc(CN2CCCC2)c(O)c(CN2CCCC2)c1.Cl.Cl | 15% | 3.2 mg/kg | Kb (Cavia porcellus [5]): 5.5 µM
Cl.O=C(Nc1cc(CN2CCCC2)c(O)c(CN2CCCC2)c1)c1cccc(C(F)(F)F)c1 | 62% | 2.3 mg/kg | –
COc1ccc(C(=O)Nc2cc(CN3CCCC3)c(O)c(CN3CCCC3)c2)cc1 | 24% | 7.3 mg/kg | –
Cc1ccc(C(=O)Nc2cc(CN3CCCC3)c(O)c(CN3CCCC3)c2)cc1 | 22% | 3 mg/kg | –
O=C(Nc1cc(CN2CCCC2)c(O)c(CN2CCCC2)c1)c1cc(Br)sc1Br | – | 4.3 mg/kg | –
Cc1ccc(C(=O)Nc2cc(CN3CCCC3)c(O)c(CN3CCCC3)c2)s1 | – | 4.3 mg/kg | –
